High-throughput results (PubChem)
hIAP act = human IAP activation | purified human IAP, CDP-Star luminescence, 30 min; active compounds read high; 1 = vehicle-only enzyme, 0 = enzyme-free background | activation factor at 10 µM | 330,000 tested, 0.16% active | AID 2524;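 active = activation factor of the enzyme at least 2-fold when tested at 20 µM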
Target sequence (P09923 whole entry, looked up): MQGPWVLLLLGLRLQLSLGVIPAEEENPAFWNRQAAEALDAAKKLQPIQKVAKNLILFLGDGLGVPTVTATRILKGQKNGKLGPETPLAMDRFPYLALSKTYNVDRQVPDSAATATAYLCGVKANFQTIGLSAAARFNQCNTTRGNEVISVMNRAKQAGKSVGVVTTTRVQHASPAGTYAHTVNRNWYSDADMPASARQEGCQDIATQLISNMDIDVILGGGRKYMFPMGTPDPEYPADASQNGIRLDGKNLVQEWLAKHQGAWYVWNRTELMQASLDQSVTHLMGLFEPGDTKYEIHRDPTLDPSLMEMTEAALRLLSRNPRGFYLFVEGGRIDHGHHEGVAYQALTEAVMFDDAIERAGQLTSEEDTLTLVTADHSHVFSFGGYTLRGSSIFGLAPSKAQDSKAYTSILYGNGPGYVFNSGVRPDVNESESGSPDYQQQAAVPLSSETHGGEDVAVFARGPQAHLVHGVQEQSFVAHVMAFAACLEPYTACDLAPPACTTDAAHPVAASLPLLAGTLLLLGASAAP
mIAP activ = increases mouse intestinal alkaline phosphatase activity; muIAP, CDP-Star luminescence, 30 min; active compounds read high; 1 = vehicle-only enzyme signal, 0 = enzyme-free wells; activation factor at 10 µM; 330,000 tested, 0.24% active; AID 2805;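 active = activation factor of at least 2 at 20 µM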
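System: mouse IAP enzyme. Reagent: CDP-Star chemiluminescent phosphatase substrate. Benchmarks: DMSO wells, no-enzyme wells. Times: 30 min enzyme-substrate-compound incubation at room temperature. Detection: luminescence from enzymatic CDP-Star hydrolysis. Doses: test compounds delivered from DMSO solution.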
mIAP inh = mouse IAP inhibition; AID 2806; 330,000 tested, 0.2% active; purified mouse IAP, CDP-Star luminescence, 30 min; inhibition, % at 10 µM;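 active = inhibition of at least 40% at 10 µM in the primary screen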;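 note: plate controls were DMSO with enzyme for no effect and no enzyme wells for full effect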
bIAP act = intestinal alkaline phosphatase (bovine) activation; purified bovine IAP, CDP-star luminescence, 30 min; active compounds read high; fold of DMSO-control signal, blank-subtracted; activation factor at 20 µM; 200,000 tested, 0.17% active; AID 1016;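 active = activation factor of 2 or more at 20 µM, a signal rise over negative controls twice the positive control's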
bIAP inh = intestinal alkaline phosphatase (bovine) inhibition; purified bovine IAP, CDP-star luminescence, 30 min; inhibition, % at 20 µM; 190,000 tested, under 10 active; AID 1019;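 active = over 50% inhibition of intestinal alkaline phosphatase at 20 µM in the single-dose screen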
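Incubation: 30 min reaction at room temperature / Material: purified bovine intestinal alkaline phosphatase (IAP) enzyme / Input: enzyme at 1/65,000,000 dilution / Dosing: 20 µM single dose / Signal: CDP-star luminescence signal / Reagent: CDP-star chemiluminescent phosphatase substrate, 30 µM final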
hIAP inh = human IAP inhibition. P09923. purified IAP, CDP-Star luminescence, 30 min. inhibition, % at 10 µM. 330,000 tested, 0.12% active;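 active = inhibition reaching a set limit with compound at 10 µM in the primary screen, cut at about 35% in these data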;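 note: plate controls were DMSO wells with enzyme for no effect and no-enzyme buffer wells for full effect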
hIAP act confirm = human IAP activation confirmation. shares compounds with hIAP act. purified IAP, CDP-Star luminescence, 30 min; active compounds read low. activation (%Activity, negative = activation), % at 8.3 µM. 880 tested, 10% active. AID 434926;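 active = at least twofold enzyme activation in any of six single-dose repeats, which the averaged readout prints as negative percent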
An asterisk follows results filed as active; i = inactive; . = not tested or not shown; ! = repeats disagree. Hits are enriched below; roughly 0.79% of the tested compounds scored in any of these assays.

SMILES	hIAP act	mIAP activ	mIAP inh	bIAP act	bIAP inh	hIAP inh	hIAP act confirm
Cc1sc2nc[nH]c(=O)c2c1-c1ccc(Cl)cc1	1.25	1.02	-1.8	.	.	-24.9	.
N#Cc1cc(Oc2ccccc2)c(-n2nnc3ccccc32)cc1C#N	0.648	0.924	7.6	0.9	12.7	35.2*	40.7
Cc1cc(-n2c(SCC(=O)NCCC3=CCCCC3)nc3n[nH]c(C)c3c2=N)ccc1Cl	2.06*	1.21	-21.2	.	.	-105.6	-29.5
O=C(NCCNC(=O)c1ccc(Cl)cc1Cl)c1ccco1	1	1.03	-3.1	.	.	-0.4	.
CCCCNC(=O)CCC(=O)NNc1nc2ccccc2c2nc(C)nn12	2.54*	0.783	21.7	0.8	22.2	-153.5	8.4
c1ccc(-n2ncc3c2ncn2cnnc32)cc1	0.175	1.04	-3.7	0.4	.	82.5*	-18.2
O=c1/c(=C\c2ccc(O)cc2)sc2n1C(c1ccccc1)C(c1ccccc1)=NN=2 (configuration not stated)	0.628	0.708	29.2	0.7	34.3	37.2*	-34.2
Cc1nc(SCC(=O)Nc2ccc(OCc3ccccc3)cc2)n[nH]1	1.39	0.934	6.6	1	-3.2	-38.8	.
Cc1nc(S/C(=C\c2ccc(OCc3ccccc3Cl)cc2)C(=O)O)n[nH]1	2.13*	0.887	11.3	1.1	-10.4	-112.6	-48.0
Cc1ccc(Nc2ncccc2C(N)=O)cc1[N+](=O)[O-]	0.893	0.902	9.8	0.9	5.8	10.7	.
O=C1CC(c2ccccc2F)c2cc3c(cc2N1)CCC3 (configuration not stated)	3.2*	1.17	-16.5	1	2.9	-219.6	-11.2
Cc1ccc(NC(=O)CN(C(=O)N2CCN(C)CC2)S(=O)(=O)c2ccc(C)cc2)cc1	0.922	0.974	2.6	.	.	7.8	.
Cc1cc(Br)ccc1SCC(=O)OC/C(O)=C(\C#N)c1nc2ccccc2[nH]1	2.4*	0.874	12.6	.	.	-139.6	-67.4*
CC(C)Cn1nc(C(=O)Nc2nnc(C3CC3)s2)c2ccccc2c1=O	0.985	1.05	-5.1	.	.	1.5	.
CCc1occc(=O)c1Oc1cc(NN2CCCCC2)c([N+](=O)[O-])cc1[N+](=O)[O-]	0.575	0.977	2.3	.	.	42.5*	-42.2
CCC(C)(C)C1CCc2[nH]nc(C(=O)N/N=C(\C)c3ccco3)c2C1 (configuration not stated)	2.1*	0.98	2.0	.	.	-109.7	62.7
COc1ccc(N(C(=O)C2CSC(=O)C2)C(C(=O)NC(C)(C)C)c2ccncc2)cc1 (configuration not stated)	1.15	1.02	-1.7	0.9	12.8	-14.9	.
O=C(CCCCn1c(=O)c2ccccc2n(Cc2ccccc2F)c1=O)NC1CCN(Cc2ccccc2)CC1	0.885	0.927	7.3	1.1	-11.9	11.5	.
Cc1ccc(NC2CCCN(C(=O)c3ccoc3)C2)cc1C (configuration not stated)	1.2	1.07	-7.3	.	.	-20.3	.
CC(C)CC(C(=O)Nc1cccc(O)c1)N1C(=O)c2ccccc2C1=O (configuration not stated)	0.94	0.935	6.5	.	.	6.0	.
Cc1cccc(NC(=O)c2cc(-c3cc(C)ccc3O)n[nH]2)c1	2.04*	1.16	-16.1	.	.	-103.9	7.3
Cc1ccc(N(CC(N)=O)C2SC(=O)N(C)C2=O)cc1 (configuration not stated)	0.354	0.908	9.2	1.1	-6.0	64.6*	-76.3
Cn1c(C(=O)N2CCCC(C(=O)NCc3cccs3)C2)cc2sccc21 (configuration not stated)	0.622	0.96	4.0	1	4.7	37.8*	-50.2
O=C(Nc1ccc(F)cc1)c1ccc2snnc2c1	0.65	0.973	2.7	.	.	35.0*	-57.0
CSc1nc(-c2ccccc2)nc(N2CCOCC2)c1C(C)=O	0.908	0.882	11.8	0.9	12.9	9.2	.
Cc1nn(C(=O)CCC(=O)NCc2cccc(F)c2)c2ccccc12	0.614	0.976	2.4	.	.	38.6*	4.5
O=C(CCC(=O)Nc1ccc(Br)cc1)N/N=C/c1ccc(O)cc1	0.844	1.03	-2.6	.	.	15.6	.
N#C/C(=C/c1ccc(F)cc1)c1nnc(NC(=O)c2ccccc2)s1	0.934	1.18	-17.8	.	.	6.6	.
O=C(Nc1cccc(Cl)c1)C1CCCCC1	0.99	1.01	-0.6	.	.	1.0	.
